# What was measured:
# Format in all cases: functional
# Staphylococcus aureus [1] = assay: Antimicrobial activity against SCCmec type II vancomycin-intermediate Staphylococcus aureus isolate 6zjsau7 by agar dilution method
# Method in brief: (§1)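 Agar-dilution MICs were measured on a subset of 200 blood MRSA isolates from China. Agents: oxacillin, rifampin, gentamicin, levofloxacin, erythromycin, vancomycin, teicoplanin, tigecycline, ceftobiprole and linezolid. Phenotype came from the PAP-AUC ratio of each isolate to S. aureus Mu3 (VSSA <0.9; hVISA 0.9 to 1.3; VISA ≥1.3), read on BHI agar with 0 to 8.0 mg/liter vancomycin after 48 h at 35°C.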
# Staphylococcus aureus [2] = assay: Antimicrobial activity against SCCmec type III vancomycin-intermediate Staphylococcus aureus isolate b6k1642 by agar dilution method; method in brief: as §1
# Staphylococcus aureus [3] = assay: Antimicrobial activity against SCCmec type II vancomycin-intermediate Staphylococcus aureus isolate 4sy39 by agar dilution method; method in brief: as §1
# Staphylococcus aureus [4] = assay: Antimicrobial activity against SCCmec type II vancomycin-intermediate Staphylococcus aureus isolate sh06024 by agar dilution method; method in brief: as §1
# Staphylococcus aureus [5] = assay: Antimicrobial activity against SCCmec type III vancomycin-intermediate Staphylococcus aureus isolate gz07030 by agar dilution method; method in brief: as §1
# Staphylococcus aureus [6] = assay: Antimicrobial activity against SCCmec type III vancomycin-intermediate Staphylococcus aureus isolate 5zjsau3 by agar dilution method; method in brief: as §1
# Staphylococcus aureus [7] = assay: Antimicrobial activity against SCCmec type II vancomycin-intermediate Staphylococcus aureus isolate 07b63 by agar dilution method; method in brief: as §1
# Staphylococcus aureus [8] = assay: Antimicrobial activity against SCCmec type III vancomycin-intermediate Staphylococcus aureus isolate b5k3529 by agar dilution method; method in brief: as §1
# Staphylococcus aureus [9] = assay: Antimicrobial activity against SCCmec type III vancomycin-intermediate Staphylococcus aureus isolate 15b52 by agar dilution method; method in brief: as §1
# Staphylococcus aureus [10] = assay: Antimicrobial activity against SCCmec type III vancomycin-intermediate Staphylococcus aureus isolate xa07029 by agar dilution method; method in brief: as §1
# Staphylococcus aureus [11] = assay: Antimicrobial activity against SCCmec type III vancomycin-intermediate Staphylococcus aureus isolate 11b091 by agar dilution method; method in brief: as §1
# Staphylococcus aureus [12] = assay: Antimicrobial activity against SCCmec type III vancomycin-intermediate Staphylococcus aureus isolate zj07028 by agar dilution method; method in brief: as §1
# Staphylococcus aureus [13] = assay: Antimicrobial activity against SCCmec type III vancomycin-intermediate Staphylococcus aureus isolate b6k7974 by agar dilution method; method in brief: as §1
# Staphylococcus aureus [14] = assay: Antimicrobial activity against SCCmec type III vancomycin-intermediate Staphylococcus aureus isolate b4k6307 by agar dilution method; method in brief: as §1
# Staphylococcus aureus [15] = assay: Antimicrobial activity against SCCmec type III vancomycin-intermediate Staphylococcus aureus isolate gz06040 by agar dilution method; method in brief: as §1
# Staphylococcus aureus [16] = assay: Antimicrobial activity against SCCmec type III vancomycin-intermediate Staphylococcus aureus isolate b3k5923 by agar dilution method; method in brief: as §1
# Staphylococcus aureus [17] = assay: Antimicrobial activity against SCCmec type III vancomycin-intermediate Staphylococcus aureus isolate sh07043 by agar dilution method; method in brief: as §1
# Staphylococcus aureus [18] = assay: Antimicrobial activity against SCCmec type III vancomycin-intermediate Staphylococcus aureus isolate b5k3578 by agar dilution method; method in brief: as §1
# Staphylococcus aureus [19] = assay: Antimicrobial activity against SCCmec type III vancomycin-intermediate Staphylococcus aureus isolate 13b16 by agar dilution method; method in brief: as §1
# Staphylococcus aureus [20] = assay: Antimicrobial activity against SCCmec type IV vancomycin-intermediate Staphylococcus aureus isolate 06b41 by agar dilution method; method in brief: as §1
# Staphylococcus aureus [21] = assay: Antimicrobial activity against SCCmec type II vancomycin-intermediate Staphylococcus aureus isolate b2k4781 by agar dilution method; method in brief: as §1
# Staphylococcus aureus [22] = assay: Antimicrobial activity against SCCmec type III vancomycin-intermediate Staphylococcus aureus isolate b3k2345 by agar dilution method; method in brief: as §1
# Staphylococcus aureus [23] = assay: Antimicrobial activity against SCCmec type III vancomycin-intermediate Staphylococcus aureus isolate bd4768 by agar dilution method; method in brief: as §1
# Staphylococcus aureus [24] = assay: Antimicrobial activity against SCCmec type III vancomycin-intermediate Staphylococcus aureus isolate gz06051 by agar dilution method; method in brief: as §1
# Staphylococcus aureus [25] = assay: Antimicrobial activity against SCCmec type III vancomycin-intermediate Staphylococcus aureus isolate gs07022 by agar dilution method; method in brief: as §1
# Staphylococcus aureus [26] = assay: Antimicrobial activity against SCCmec type II vancomycin-intermediate Staphylococcus aureus isolate 4sy32 by agar dilution method; method in brief: as §1
# Staphylococcus aureus [27] = assay: Antimicrobial activity against SCCmec type III vancomycin-intermediate Staphylococcus aureus isolate b2k3421 by agar dilution method; method in brief: as §1
Molecule,MIC (Staphylococcus aureus [1]),MIC (Staphylococcus aureus [2]),MIC (Staphylococcus aureus [3]),MIC (Staphylococcus aureus [4]),MIC (Staphylococcus aureus [5]),MIC (Staphylococcus aureus [6]),MIC (Staphylococcus aureus [7]),MIC (Staphylococcus aureus [8]),MIC (Staphylococcus aureus [9]),MIC (Staphylococcus aureus [10]),MIC (Staphylococcus aureus [11]),MIC (Staphylococcus aureus [12]),MIC (Staphylococcus aureus [13]),MIC (Staphylococcus aureus [14]),MIC (Staphylococcus aureus [15]),MIC (Staphylococcus aureus [16]),MIC (Staphylococcus aureus [17]),MIC (Staphylococcus aureus [18]),MIC (Staphylococcus aureus [19]),MIC (Staphylococcus aureus [20]),also measured
C[C@H]1COc2c(N3CCN(C)CC3)c(F)cc3c(=O)c(C(=O)O)cn1c23.C[C@H]1COc2c(N3CCN(C)CC3)c(F)cc3c(=O)c(C(=O)O)cn1c23.O [LEVOFLOXACIN],32 µg/mL,16 µg/mL,16 µg/mL,8 µg/mL,64 µg/mL,16 µg/mL,8 µg/mL,16 µg/mL,4 µg/mL,8 µg/mL,32 µg/mL,8 µg/mL,64 µg/mL,4 µg/mL,64 µg/mL,32 µg/mL,32 µg/mL,16 µg/mL,32 µg/mL,0.25 µg/mL,MIC (Staphylococcus aureus [21]): 32 µg/mL; MIC (Staphylococcus aureus [22]): 16 µg/mL; MIC (Staphylococcus aureus [23]): 32 µg/mL; MIC (Staphylococcus aureus [24]): 64 µg/mL; MIC (Staphylococcus aureus [25]): 32 µg/mL; MIC (Staphylococcus aureus [26]): 8 µg/mL; MIC (Staphylococcus aureus [27]): 16 µg/mL
GENTAMICIN,256 µg/mL,> 256 µg/mL,64 µg/mL,256 µg/mL,> 256 µg/mL,> 256 µg/mL,64 µg/mL,> 256 µg/mL,256 µg/mL,128 µg/mL,256 µg/mL,> 256 µg/mL,256 µg/mL,128 µg/mL,256 µg/mL,128 µg/mL,128 µg/mL,> 256 µg/mL,256 µg/mL,0.25 µg/mL,MIC (Staphylococcus aureus [21]): > 256 µg/mL; MIC (Staphylococcus aureus [22]): 128 µg/mL; MIC (Staphylococcus aureus [23]): 256 µg/mL; MIC (Staphylococcus aureus [24]): 128 µg/mL; MIC (Staphylococcus aureus [25]): 8 µg/mL; MIC (Staphylococcus aureus [26]): 64 µg/mL; MIC (Staphylococcus aureus [27]): 128 µg/mL
CO[C@H]1/C=C/O[C@@]2(C)Oc3c(C)c(O)c4c(O)c(c(/C=N/N5CCN(C)CC5)c(O)c4c3C2=O)NC(=O)/C(C)=C\C=C\[C@H](C)[C@H](O)[C@@H](C)[C@@H](O)[C@@H](C)[C@H](OC(C)=O)[C@@H]1C [RIFAMPIN],0.008 µg/mL,16 µg/mL,0.008 µg/mL,> 256 µg/mL,0.004 µg/mL,0.008 µg/mL,0.008 µg/mL,0.5 µg/mL,0.016 µg/mL,> 256 µg/mL,0.008 µg/mL,≤ 0.002 µg/mL,256 µg/mL,256 µg/mL,0.008 µg/mL,256 µg/mL,0.016 µg/mL,0.5 µg/mL,0.008 µg/mL,0.016 µg/mL,MIC (Staphylococcus aureus [21]): 0.008 µg/mL; MIC (Staphylococcus aureus [22]): 0.008 µg/mL; MIC (Staphylococcus aureus [23]): 256 µg/mL; MIC (Staphylococcus aureus [24]): > 256 µg/mL; MIC (Staphylococcus aureus [25]): 0.008 µg/mL; MIC (Staphylococcus aureus [26]): 0.008 µg/mL; MIC (Staphylococcus aureus [27]): 0.008 µg/mL
CC[C@H]1OC(=O)[C@H](C)[C@@H](O[C@H]2C[C@@](C)(OC)[C@@H](O)[C@H](C)O2)[C@H](C)[C@@H](O[C@@H]2O[C@H](C)C[C@H](N(C)C)[C@H]2O)[C@](C)(O)C[C@@H](C)C(=O)[C@H](C)[C@@H](O)[C@]1(C)O [ERYTHROMYCIN],> 256 µg/mL,> 256 µg/mL,256 µg/mL,> 256 µg/mL,> 256 µg/mL,> 256 µg/mL,> 256 µg/mL,> 256 µg/mL,256 µg/mL,> 256 µg/mL,> 256 µg/mL,> 256 µg/mL,> 256 µg/mL,> 256 µg/mL,> 256 µg/mL,> 256 µg/mL,> 256 µg/mL,2 µg/mL,> 256 µg/mL,128 µg/mL,MIC (Staphylococcus aureus [21]): > 256 µg/mL; MIC (Staphylococcus aureus [22]): > 256 µg/mL; MIC (Staphylococcus aureus [23]): > 256 µg/mL; MIC (Staphylococcus aureus [24]): 0.25 µg/mL; MIC (Staphylococcus aureus [25]): > 256 µg/mL; MIC (Staphylococcus aureus [26]): 1 µg/mL; MIC (Staphylococcus aureus [27]): > 256 µg/mL
CC[C@H]1OC(=O)[C@H](C)[C@@H](O[C@H]2C[C@@](C)(OC)[C@@H](O)[C@H](C)O2)[C@H](C)[C@@H](O[C@@H]2O[C@H](C)C[C@H](N(C)C)[C@H]2O)[C@](C)(OC)C[C@@H](C)C(=O)[C@H](C)[C@@H](O)[C@]1(C)O [CLARITHROMYCIN],> 64 µg/mL,64 µg/mL,32 µg/mL,32 µg/mL,64 µg/mL,32 µg/mL,64 µg/mL,64 µg/mL,16 µg/mL,32 µg/mL,> 64 µg/mL,32 µg/mL,64 µg/mL,16 µg/mL,32 µg/mL,64 µg/mL,> 64 µg/mL,32 µg/mL,16 µg/mL,1 µg/mL,MIC (Staphylococcus aureus [21]): 64 µg/mL; MIC (Staphylococcus aureus [22]): 64 µg/mL; MIC (Staphylococcus aureus [23]): 64 µg/mL; MIC (Staphylococcus aureus [24]): 64 µg/mL; MIC (Staphylococcus aureus [25]): 64 µg/mL; MIC (Staphylococcus aureus [26]): 32 µg/mL; MIC (Staphylococcus aureus [27]): 64 µg/mL
Cc1onc(-c2ccccc2)c1C(=O)N[C@@H]1C(=O)N2[C@@H]1SC(C)(C)[C@@H]2C(=O)O [OXACILLIN],> 64 µg/mL,> 64 µg/mL,256 µg/mL,> 64 µg/mL,> 64 µg/mL,> 64 µg/mL,> 64 µg/mL,> 64 µg/mL,> 64 µg/mL,> 64 µg/mL,> 64 µg/mL,> 64 µg/mL,> 64 µg/mL,> 64 µg/mL,32 µg/mL,> 64 µg/mL,> 64 µg/mL,> 64 µg/mL,> 64 µg/mL,8 µg/mL,MIC (Staphylococcus aureus [21]): > 64 µg/mL; MIC (Staphylococcus aureus [22]): > 64 µg/mL; MIC (Staphylococcus aureus [23]): > 64 µg/mL; MIC (Staphylococcus aureus [24]): > 64 µg/mL; MIC (Staphylococcus aureus [25]): 8 µg/mL; MIC (Staphylococcus aureus [26]): 256 µg/mL; MIC (Staphylococcus aureus [27]): > 64 µg/mL
